Test results as given in ChEMBL document CHEMBL3352814, “Design, synthesis and biological evaluation of biphenylamide derivatives as Hsp90 C-terminal inhibitors” (Eur J Med Chem, 2015).
pIC50: −log10 of the molar value.

What was measured:
MCF7 = assay: Antiproliferative activity against human MCF7 cells after 72 hrs by MTS/PMS assay; format: functional, cell-based; conditions: MCF7, 72 h
Outline: (§1)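 Cells kept in 1:1 Advanced DMEM/F12 with non-essential amino acids, 2 mM L-glutamine, penicillin/streptomycin and 10% FBS at 37 °C, 5% CO2. Seeded 2000 cells/well, attached overnight, then given compound at varying concentrations in DMSO (1% final) for 72 h. Viable cells read by MTS/PMS. Normalised to 1% DMSO wells as 100% proliferation. IC50 from separate experiments run in triplicate.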

[1] = Antiproliferative activity against human SKBR3 cells after 72 hrs by MTS/PMS assay; format: functional, cell-based; conditions: SK-BR-3, 72 h; outline: as §1

pIC50 (MCF7) | Compound | pIC50 [1]
5.96 | COc1ccc(C(=O)Nc2ccc(-c3ccc(OC4CCN(C)CC4)cc3)cc2)cc1-c1cccc([N+](=O)[O-])c1 | 6.40
5.78 | COc1cccc(-c2cc(C(=O)Nc3ccc(-c4ccc(OC5CCN(C)CC5)cc4)cc3NC(C)=O)ccc2OC)c1 | 5.45
5.84 | COc1ccc(C(=O)Nc2ccc(-c3ccc(OC4CCN(C)CC4)cc3)cc2)cc1-c1cccc(NC(C)=O)c1 | 5.47
6.10 | COc1ccc(-c2cc(C(=O)Nc3ccc(-c4ccc(OC5CCN(C)CC5)cc4)cc3)ccc2OC)cc1 | 6.20
5.97 | COc1ccc(C(=O)Nc2ccc(-c3ccc(OC4CCN(C)CC4)cc3)cc2)cc1-c1cccc(O)c1 | 5.81
5.91 | COc1cccc(-c2cc(C(=O)Nc3ccc(-c4ccc(OC5CCN(C)CC5)c([N+](=O)[O-])c4)cc3)ccc2OC)c1 | 5.68
5.78 | COc1ccc(C(=O)Nc2ccc(-c3ccc(OC4CCN(C)CC4)cc3)cc2)cc1-c1cccc(N)c1 | 5.82
5.91 | COc1cccc(-c2cc(C(=O)Nc3ccc(-c4ccc(OC5CCN(C)CC5)cc4)cc3OC)ccc2OC)c1 | 5.41
5.99 | COc1cccc(-c2cccc(C(=O)Nc3ccc(-c4ccc(OC5CCN(C)CC5)cc4)cc3)c2)c1 | 6.09
5.83 | COc1cccc(-c2cc(C(=O)Nc3ccc(-c4ccc(OC5CCN(C)CC5)cc4Cl)cc3)ccc2OC)c1 | 5.89
5.80 | CN1CCC(Oc2ccc(-c3ccc(NC(=O)c4ccc(Cl)c(Cl)c4)cc3)cc2)CC1 | 5.92
5.99 | COc1cccc(-c2cc(C(=O)Nc3ccc(-c4ccc(OC5CCN(C)CC5)cc4)nc3)ccc2OC)c1 | 5.92
5.94 | COc1cccc(-c2cc(C(=O)Nc3ccc(-c4ccc(OC5CCN(C)CC5)cc4)cc3[N+](=O)[O-])ccc2OC)c1 | 5.47
5.47 | Cc1ccc(C(=O)Nc2ccc(-c3ccc(OC4CCN(C)CC4)cc3)cc2)cc1Br | 5.55
5.86 | CN1CCC(Oc2ccc(-c3ccc(NC(=O)c4ccc(Cl)cc4Cl)cc3)cc2)CC1 | 6.10
6.43 | CC(C)=CCc1cc(NC(=O)Nc2cc3ccc(OC4CCN(C)CC4)c(C)c3oc2=O)ccc1O | 6.41
5.75 | COc1cccc(-c2cc(C(=O)Nc3ccc(-c4ccc(OC5CCN(C)CC5)cc4N)cc3)ccc2OC)c1 | 5.67
5.88 | COc1cccc(-c2cc(C(=O)Nc3ccc(-c4ccc(OC5CCN(C)CC5)c(OC)c4)cc3)ccc2OC)c1 | 6.17
5.35 | CN1CCC(Oc2ccc(-c3ccc(NC(=O)c4ccc(-c5ccccc5)cc4)cc3)cc2)CC1 | 5.34
5.94 | COc1cccc(-c2cc(C(=O)Nc3ccc(-c4ccc(OC5CCN(C)CC5)cc4)cn3)ccc2OC)c1 | 5.97
5.86 | CC(=O)Oc1ccc(C(=O)Nc2ccc(-c3ccc(OC4CCN(C)CC4)cc3)cc2)cc1CC=C(C)C | 5.74
6.30 | COc1ccc(C(=O)Nc2ccc(-c3ccc(OC4CCN(C)CC4)cc3)cc2)cc1-c1ccc(O)cc1 | 6.89
5.99 | Cc1cc(C(=O)Nc2ccc(-c3ccc(OC4CCN(C)CC4)cc3)cc2)ccc1Cl | 5.95
5.90 | Cc1ccc(C(=O)Nc2ccc(-c3ccc(OC4CCN(C)CC4)cc3)cc2)cc1 | 6.01
5.46 | COc1cccc(-c2cc(C(=O)Nc3ccc(-c4ccc(OC5CCN(C)CC5)cc4)c(Cl)c3)ccc2OC)c1 | 5.66
5.68 | COc1cccc(-c2cc(C(=O)Nc3ccc(-c4ccc(OC5CCN(C)CC5)cc4)c(N)c3)ccc2OC)c1 | 5.41

pIC50 (MCF7) | Compound | pIC50 [1]
5.74 | COc1cccc(-c2cc(C(=O)Nc3ccc(-c4ccc(OC5CCN(C)CC5)cc4)cc3Cl)ccc2OC)c1 | 5.37
5.27 | COc1cccc(C(=O)Nc2ccc(-c3ccc(OC4CCN(C)CC4)cc3)cc2)c1 | 5.54
5.74 | COc1cccc(-c2cc(C(=O)Nc3ccc(-c4ccc(OC5CCN(C)CC5)c(NC(C)=O)c4)cc3)ccc2OC)c1 | 5.58
5.23 | COc1cccc(-c2cc(C(=O)Nc3ccc(-c4ccc(OC5CCN(C)CC5)c(N)c4)cc3)ccc2OC)c1 | 5.65
5.87 | COc1cccc(-c2cc(C(=O)Nc3ccc(-c4ccc(OC5CCN(C)CC5)cc4OC)cc3)ccc2OC)c1 | 5.85
5.64 | Cc1ccc(C(=O)Nc2ccc(-c3ccc(OC4CCN(C)CC4)cc3)cc2)cc1Cl | 5.71
5.68 | CN1CCC(Oc2ccc(-c3ccc(NC(=O)c4ccc5ncccc5c4)cc3)cc2)CC1 | 5.88
5.77 | CC(=O)Oc1ccc(C(=O)Nc2cccc(-c3cccc(OC4CCN(C)CC4)c3)c2)cc1CC=C(C)C | 5.75
5.56 | CN1CCC(Oc2ccc(-c3ccc(NC(=O)c4cnc5ccccc5c4)cc3)cc2)CC1 | 5.62
5.70 | CN1CCC(Oc2ccc(-c3ccc(NC(=O)c4cc5ccccc5s4)cc3)cc2)CC1 | 5.88
5.82 | COc1cccc(-c2cc(C(=O)Nc3ccc(-c4ccc(OC5CCN(C)CC5)cc4)c(OC)c3)ccc2OC)c1 | 6.05
5.40 | CN1CCC(Oc2ccc(-c3ccc(NC(=O)c4ccccc4)cc3)cc2)CC1 | 5.38
5.18 | CN1CCC(Oc2ccc(-c3ccc(NC(=O)c4ccccc4-c4ccccc4)cc3)cc2)CC1 | 5.20
5.97 | CN1CCC(Oc2ccc(-c3ccc(NC(=O)c4ccc(C(C)(C)C)cc4)cc3)cc2)CC1 | 5.90
5.87 | COc1cccc(-c2cc(C(=O)Nc3ccc(-c4ccc(OC5CCN(C)CC5)cc4NC(C)=O)cc3)ccc2OC)c1 | 5.47
5.81 | COc1cccc(-c2cc(C(=O)Nc3ccc(-c4ccc(OC5CCN(C)CC5)nc4)cc3)ccc2OC)c1 | 5.78
5.65 | COc1cccc(-c2cc(C(=O)Nc3ccc(-c4ccc(OC5CCN(C)CC5)cc4)cc3N)ccc2OC)c1 | 5.49
5.89 | COc1cccc(-c2cc(C(=O)Nc3ccc(-c4ccc(OC5CCN(C)CC5)cn4)cc3)ccc2OC)c1 | 5.72
5.83 | COc1cccc(-c2cc(C(=O)Nc3ccc(-c4ccc(OC5CCN(C)CC5)c(Cl)c4)cc3)ccc2OC)c1 | 5.74
5.92 | COc1cccc(-c2cc(C(=O)Nc3ccc(-c4ccc(OC5CCN(C)CC5)cc4C)cc3)ccc2OC)c1 | 5.93
5.90 | COc1cccc(-c2cc(C(=O)Nc3cccc(-c4ccc(OC5CCN(C)CC5)cc4)c3)ccc2OC)c1 | 5.44
5.33 | COc1cccc(-c2cc(C(=O)Nc3ccc(-c4ccc(OC5CCN(C)CC5)cc4)c(NC(C)=O)c3)ccc2OC)c1 | 5.60
6.21 | COc1ccc(C(=O)Nc2ccc(-c3ccc(OC4CCN(C)CC4)cc3)cc2)cc1-c1cccc(OC(C)=O)c1 | 6.57
5.84 | COc1cccc(-c2cc(C(=O)Nc3ccc(-c4ccc(OC5CCN(C)CC5)cc4)cc3C)ccc2OC)c1 | 5.61
5.77 | CN1CCC(Oc2ccc(-c3ccc(NC(=O)c4cc(Cl)cc(Cl)c4)cc3)cc2)CC1 | 6.09
